Measured values as given in ChEMBL document CHEMBL1144157, “Synthesis of new 1-phenyl-3-{4-[(2E)-3-phenylprop-2-enoyl]phenyl}-thiourea and urea derivatives with anti-nociceptive activity” (2008).
The source made the active and inactive calls.

Assays:
Mus musculus [1] = experiment: Antinociceptive activity against acetic acid-induced abdominal constrictions in Swiss mouse assessed as maximal inhibition at 10 mg/kg, ip pretreated 30 mins before acetic acid challenge; format: functional; settings: Abdomen, route intraperitoneal
How it was run: (§1)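 Swiss mice (25–35 g), 10 ml/kg ip of compound (1–60 mg/kg) or 0.9% NaCl control, given 30 min before ip 0.6% acetic acid. Abdominal constrictions with hind-limb stretching counted cumulatively over 20 min, mice in separate glass funnels at 20–22 °C. Groups of six to eight. ID50 is the geometric mean with 95% confidence limits, found by graphical interpolation.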

Mus musculus [2] = experiment: Antinociceptive activity against acetic acid-induced abdominal constrictions in po dosed Swiss mouse pretreated 30 mins before acetic acid challenge; format: functional; settings: Abdomen, read-out: ID50 (the source's name)
How it was run: (§2)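 Oral pretreatment (50–200 mg/kg) of Swiss mice before ip 0.6% acetic acid. Writhing (abdominal contractions plus hind-limb stretching) counted cumulatively for 20 min at 20–22 °C. Six animals per group, mean ± s.e.m. ID50 with 95% confidence limits obtained by graphical interpolation.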

Mus musculus [3] = experiment: Antinociceptive activity against formalin-induced paw pain in ip dosed Swiss mouse pretreated 30 mins before formalin challenge assessed after 0 to 5 mins; format: functional; settings: for ED50: read-out: ID50 (the source's name)
How it was run: (§3)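 Mice given compound (6–30 mg/kg, ip) or saline 30 min before intraplantar injection into the right hind paw of 20 µl 2.5% formalin (0.92% formaldehyde) in saline. Paw-licking time scored in a glass cylinder with a 45° mirror, 0–5 min (early phase) and 15–30 min (late phase). n = 6. ID50 as geometric mean with 95% confidence limits.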

Mus musculus [4] = experiment: Antinociceptive activity against capsaicin-induced paw pain in Swiss mouse assessed as maximal inhibition at 10 mg/kg, ip pretreated 30 mins before capsaicin challenge; format: functional, organism-based; set-up: dose 10 mg/kg
Mus musculus [5] = experiment: Antinociceptive activity against acetic acid-induced abdominal constrictions in Swiss mouse assessed as maximal inhibition at 200 mg/kg, po pretreated 30 mins before acetic acid challenge; format: functional; settings: Abdomen; how it was run: as §2
Mus musculus [6] = experiment: Antinociceptive activity against acetic acid-induced abdominal constrictions in ip dosed Swiss mouse pretreated 30 mins before acetic acid challenge; format: functional; settings: Abdomen; for ED50: read-out: ID50 (the source's name); how it was run: as §1
Mus musculus [7] = experiment: Antinociceptive activity against acetic acid-induced abdominal constrictions in Swiss mouse assessed as maximal inhibition at 50 mg/kg, po pretreated 30 mins before acetic acid challenge; format: functional; settings: Abdomen; how it was run: as §2
Mus musculus [8] = experiment: Antinociceptive activity against acetic acid-induced abdominal constrictions in Swiss mouse assessed as maximal inhibition at 100 mg/kg, po pretreated 30 mins before acetic acid challenge; format: functional; settings: Abdomen; how it was run: as §2
Mus musculus [9] = experiment: Antinociceptive activity against formalin-induced paw pain in ip dosed Swiss mouse pretreated 30 mins before formalin challenge assessed after 15 to 30 mins; format: functional; settings: for ED50: read-out: ID50 (the source's name); how it was run: as §3
Mus musculus [10] = experiment: Antinociceptive activity against formalin-induced paw pain in Swiss mouse assessed as maximal inhibition at 10 mg/kg, ip pretreated 30 mins before formalin challenge assessed after 0 to 5 mins; format: functional; settings: route intraperitoneal; how it was run: as §3
Mus musculus [11] = experiment: Antinociceptive activity against formalin-induced paw pain in Swiss mouse assessed as maximal inhibition at 30 mg/kg, ip pretreated 30 mins before formalin challenge assessed after 0 to 5 mins; format: functional; settings: route intraperitoneal; how it was run: as §3
Mus musculus [12] = experiment: Antinociceptive activity against formalin-induced paw pain in Swiss mouse assessed as maximal inhibition at 6 mg/kg, ip pretreated 30 mins before formalin challenge assessed after 15 to 30 mins; format: functional; settings: route intraperitoneal; how it was run: as §3
Mus musculus [13] = experiment: Antinociceptive activity against formalin-induced paw pain in Swiss mouse assessed as maximal inhibition at 10 mg/kg, ip pretreated 30 mins before formalin challenge assessed after 15 to 30 mins; format: functional; settings: route intraperitoneal; how it was run: as §3
Mus musculus [14] = experiment: Antinociceptive activity against formalin-induced paw pain in Swiss mouse assessed as maximal inhibition at 30 mg/kg, ip pretreated 30 mins before formalin challenge assessed after 15 to 30 mins; format: functional; settings: route intraperitoneal; how it was run: as §3
Mus musculus [15] = experiment: Antinociceptive activity against glutamate-induced paw pain in ip dosed Swiss mouse pretreated 30 mins before glutamate challenge; format: functional; settings: read-out: ID50 (the source's name)
How it was run: (§4)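 Mice treated ip (6–30 mg/kg) 30 min before intraplantar injection into the right hind paw of 20 µl glutamate in PBS (30 µmol/paw). Time spent licking or biting the paw timed over 0–15 min in glass cylinders. n = 6. ID50 reported with 95% confidence limits.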

Mus musculus [16] = experiment: Antinociceptive activity against glutamate-induced paw pain in Swiss mouse assessed as maximal inhibition at 10 mg/kg, ip pretreated 30 mins before glutamate challenge; format: functional; settings: route intraperitoneal; how it was run: as §4
Mus musculus [17] = experiment: Antinociceptive activity against glutamate-induced paw pain in Swiss mouse assessed as maximal inhibition at 30 mg/kg, ip pretreated 30 mins before glutamate challenge; format: functional; settings: route intraperitoneal; how it was run: as §4
Mus musculus [18] = experiment: Antinociceptive activity against heat-induced paw licking in Swiss mouse assessed as increase in licking latency period at 10 mg/kg, ip pretreated 30 mins before heat challenge by hot plate method; format: functional, organism-based; set-up: dose 10 mg/kg
How it was run: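 Mice dosed ip (10 mg/kg), saline, or morphine sc, 30 min before placement on a plate held at 56 ± 1 °C. Latency to hind-paw licking, paw shaking or jumping recorded. Animals with baseline latency above 20 s excluded; cut-off 30 s. n = 6.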

Mus musculus [19] = experiment: Antinociceptive activity against acetic acid-induced abdominal constrictions in Swiss mouse at 60 mg/kg, ip pretreated 30 mins before acetic acid challenge; format: functional, organism-based; set-up: dose 60 mg/kg; settings: Abdomen; how it was run: as §1

CC(=O)Oc1ccccc1C(=O)O [ASPIRIN]
inhibition in vivo at 10 mg/kg (Mus musculus [1]): 35%
ED50 (Mus musculus [2]): 605 µmol/kg
Activity (Mus musculus [3]): inactive
Activity (Mus musculus [4]): inactive

O=C(/C=C/c1ccccc1)c1ccc(NC(=S)Nc2ccc(Cl)cc2)cc1
inhibition in vivo at 10 mg/kg (Mus musculus [1]): 94.5%
inhibition in vivo at 200 mg/kg (Mus musculus [5]): 55%
Activity (Mus musculus [6]): Dose-dependent effect
ED50 (Mus musculus [6]): 3.03 µmol/kg
inhibition in vivo at 50 mg/kg (Mus musculus [7]): 23.5%
inhibition in vivo at 100 mg/kg (Mus musculus [8]): 43.4%
ED50 (Mus musculus [2]): 378 µmol/kg
Activity (Mus musculus [3]): Dose-dependent effect
ED50 (Mus musculus [3]): 69.3 µmol/kg
Activity (Mus musculus [9]): Dose-dependent effect
ED50 (Mus musculus [9]): 26.9 µmol/kg
inhibition in vivo at 10 mg/kg (Mus musculus [10]): 37.8%
inhibition in vivo at 30 mg/kg (Mus musculus [11]): 53.9%
inhibition in vivo at 6 mg/kg (Mus musculus [12]): 51%
inhibition in vivo at 10 mg/kg (Mus musculus [13]): 62.6%
inhibition in vivo at 30 mg/kg (Mus musculus [14]): 78.7%
Activity (Mus musculus [4]): inactive
ED50 (Mus musculus [15]): 62.1 µmol/kg
inhibition in vivo at 10 mg/kg (Mus musculus [16]): 42.6%
inhibition in vivo at 30 mg/kg (Mus musculus [17]): 58.3%
Activity (Mus musculus [18]): inactive

Cc1ccc(/C=C/C(=O)c2ccc(NC(=S)Nc3ccc(Cl)cc3)cc2)cc1
inhibition in vivo at 10 mg/kg (Mus musculus [1]): 75.3%
Activity (Mus musculus [6]): Dose-dependent effect
ED50 (Mus musculus [6]): 13.1 µmol/kg

O=C(Nc1ccc(Cl)cc1)Nc1ccc(C(=O)/C=C/c2ccc(Cl)cc2)cc1
inhibition in vivo at 10 mg/kg (Mus musculus [1]): 51%
Activity (Mus musculus [6]): Dose-dependent effect
ED50 (Mus musculus [6]): 45.4 µmol/kg

O=C(Nc1ccc(Cl)cc1)Nc1ccc(C(=O)/C=C/c2ccccc2)cc1
inhibition in vivo at 10 mg/kg (Mus musculus [1]): 74.6%
Activity (Mus musculus [6]): Dose-dependent effect
ED50 (Mus musculus [6]): 7.25 µmol/kg

CC(=O)Nc1ccc(O)cc1 [ACETAMINOPHEN]
inhibition in vivo at 10 mg/kg (Mus musculus [1]): 38%
ED50 (Mus musculus [2]): 1140 µmol/kg
Activity (Mus musculus [3]): inactive
Activity (Mus musculus [4]): inactive

O=C(/C=C/c1ccc(Cl)cc1)c1ccc(NC(=S)Nc2ccc(Cl)cc2)cc1
inhibition in vivo at 10 mg/kg (Mus musculus [1]): 100%
Activity (Mus musculus [6]): Dose-dependent effect
ED50 (Mus musculus [6]): 7.59 µmol/kg

O=C(Nc1ccc(Cl)cc1)Nc1ccc(C(=O)/C=C/c2ccc(Cl)c(Cl)c2)cc1
inhibition in vivo at 10 mg/kg (Mus musculus [1]): 21.6%
Activity (Mus musculus [19]): inactive

O=C(O)Cc1ccccc1Nc1c(Cl)cccc1Cl [DICLOFENAC]
ED50 (Mus musculus [3]): > 94 µmol/kg
ED50 (Mus musculus [9]): 34.5 µmol/kg

Cc1ccc(/C=C/C(=O)c2ccc(NC(=O)Nc3ccc(Cl)cc3)cc2)cc1
inhibition in vivo at 10 mg/kg (Mus musculus [1]): 42.8%
Activity (Mus musculus [6]): Dose-dependent effect
ED50 (Mus musculus [6]): 39.7 µmol/kg

COc1ccc(/C=C/C(=O)c2ccc(NC(=S)Nc3ccc(Cl)cc3)cc2)cc1
inhibition in vivo at 10 mg/kg (Mus musculus [1]): 92%
Activity (Mus musculus [6]): Dose-dependent effect
ED50 (Mus musculus [6]): 10.4 µmol/kg

COc1ccc(/C=C/C(=O)c2ccc(NC(=O)Nc3ccc(Cl)cc3)cc2)cc1
inhibition in vivo at 10 mg/kg (Mus musculus [1]): 84.4%
Activity (Mus musculus [6]): Dose-dependent effect
ED50 (Mus musculus [6]): 31.1 µmol/kg

Cc1c(N(C)CS(=O)(=O)O)c(=O)n(-c2ccccc2)n1C [DIPYRONE SODIUM]
inhibition in vivo at 10 mg/kg (Mus musculus [1]): 33%
ED50 (Mus musculus [6]): 162 µmol/kg
ED50 (Mus musculus [3]): 154 µmol/kg
ED50 (Mus musculus [9]): 264 µmol/kg

O=C(/C=C/c1ccc(Cl)c(Cl)c1)c1ccc(NC(=S)Nc2ccc(Cl)cc2)cc1
inhibition in vivo at 10 mg/kg (Mus musculus [1]): 97.5%
Activity (Mus musculus [6]): Dose-dependent effect
ED50 (Mus musculus [6]): 6.15 µmol/kg
